This passage reports IC50 results from ChEMBL document CHEMBL1131127, “Syntheses of trans-5-oxo-hexahydro-pyrrolo[3,2-b]pyrroles and trans-5-oxo-hexahydro-furo[3,2-b]pyrroles (pyrrolidine trans-lactams and trans-lactones): new pharmacophores for elastase inhibition” (J Med Chem, 1998).

SMILES strings stand for the structures. A value given as a limit tells only on which side of the number the result lay.

The target in test [1] is T1, Neutrophil elastase (Homo sapiens, UniProt P08246).
T1 sequence (P08246 whole entry): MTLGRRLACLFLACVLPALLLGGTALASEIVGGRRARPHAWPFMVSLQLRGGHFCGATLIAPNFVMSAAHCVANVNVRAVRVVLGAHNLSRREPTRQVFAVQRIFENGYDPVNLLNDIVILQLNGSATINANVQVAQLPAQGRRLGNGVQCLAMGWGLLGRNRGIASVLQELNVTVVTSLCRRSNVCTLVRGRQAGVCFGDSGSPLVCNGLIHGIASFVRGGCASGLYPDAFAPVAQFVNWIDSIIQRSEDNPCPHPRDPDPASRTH
The experiment in a line: The compound was tested for inhibition of human neutrophil elastase enzyme with a pre-incubation time of 40 min. The essentials: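 Compound preincubated with HNE for 40 min, then reaction started with MeO-Succ-Ala-Ala-Pro-Val-p-nitroanilide; p-nitroanilide release monitored spectrophotometrically to give IC50. Errors quoted as standard deviations.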

Test [2] deals with T2, Chymotrypsinogen A (Bos taurus, UniProt P00766). Briefly: The compound was tested for inhibition of Chymotrypsinogen with a pre-incubation time of 15 min.
For test [3], the target named is T3, Prothrombin (Homo sapiens, UniProt P00734). Briefly: The compound was tested for inhibition of thrombin with a pre-incubation time of 15 min.
For test [4], the target named is T1, Neutrophil elastase. Briefly: The compound was tested for inhibition of human neutrophil elastase enzyme with a pre-incubation time of 0 min. The essentials:
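HNE IC50: compound preincubated at 30 °C with substrate MeO-Succ-Ala-Ala-Pro-Val-p-nitroanilide, reaction started by adding HNE (0 min enzyme preincubation); p-nitroanilide release followed spectrophotometrically. Errors as standard deviations.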

Test [5] addresses T1, Neutrophil elastase. Briefly: The compound was tested for inhibition of human neutrophil elastase enzyme with a pre-incubation time of 15 min. The essentials:
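IC50 against HNE determined after a 15-min preincubation of compound with enzyme; substrate MeO-Succ-Ala-Ala-Pro-Val-p-nitroanilide, p-nitroanilide release read spectrophotometrically.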

The target in test [6] is T3, Prothrombin. Briefly: The compound was tested for inhibition of thrombin with a pre-incubation time of 15 min.
Test [7] concerns the target T4, Cathepsin G (Homo sapiens, UniProt P08311).
T4 sequence (P08311 whole entry): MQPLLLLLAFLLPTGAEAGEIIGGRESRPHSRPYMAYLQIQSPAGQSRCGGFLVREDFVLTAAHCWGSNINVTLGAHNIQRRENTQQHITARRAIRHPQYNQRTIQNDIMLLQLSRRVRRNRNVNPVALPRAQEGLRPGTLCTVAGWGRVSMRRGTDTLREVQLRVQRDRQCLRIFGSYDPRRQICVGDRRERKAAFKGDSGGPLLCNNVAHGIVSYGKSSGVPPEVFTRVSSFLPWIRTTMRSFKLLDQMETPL
Briefly: The compound was tested for inhibition of cathepsin G with a pre-incubation time of 15 min.

The target of test [8] is T2, Chymotrypsinogen A. Briefly: The compound was tested for inhibition of Chymotrypsinogen with a pre-incubation time of 15 min.
The target of test [9] is T3, Prothrombin. Briefly: The compound was tested for inhibition of thrombin with a preincubation time of 15 min.

For the compound `C=CC[C@@H]1C(=O)O[C@H]2CCN(C(=O)OCc3ccccc3)C21` (stereo partly drawn), the IC50 in [1] was 0.074 µM; in test [2], 4.86 µM; in test [3], 44.6 µM; in test [4], 12.8 µM.

As for `C=CC[C@H]1C(=O)O[C@H]2CCN(C(=O)OCC)C21` (stereo partly drawn), the IC50 was 0.069 µM in [5], > 200 µM in test [6], 3.6 µM in test [7] and 4 µM in test [2].

Turning to `C=CC[C@H]1C(=O)N(S(=O)(=O)c2cccc3ccccc23)[C@H]2CCN(C(=O)OCc3ccccc3)C12` (stereo partly drawn), the IC50 in [1] was 0.088 µM; in [6], > 100 µM; in [2] it was 11.5 µM; in test [4], > 100 µM.

As to `C=CC[C@H]1C(=O)N(S(C)(=O)=O)[C@H]2CCN(C(=O)OCc3ccccc3)[C@H]12`, the IC50 in test [1] was 0.056 µM; in test [6], 53.2 µM; in test [2], 40.6 µM; in [4], 0.37 µM.

For the compound `C=CC[C@H]1C(=O)N[C@H]2CCN(C(=O)OCc3ccccc3)[C@@H]21`, the IC50 in [1] was > 500 µM; in [8] it was > 100 µM; in test [6] it was > 100 µM; in test [4], > 500 µM.

As to `CCC[C@@H](NC(=O)N1C(=O)C(CC)(CC)[C@@H]1Oc1ccc(C(=O)N2CCN(C)CC2)cc1)c1ccc2c(c1)OCO2`, the IC50 was 0.036 µM in test [1], 78.8 µM in [9], 0.98 µM in test [2] and 0.023 µM in test [4].

Turning to `C=CC[C@H]1C(=O)O[C@H]2CCN(C(=O)OCc3ccccc3)C21` (stereo partly drawn), the IC50 was determined as 0.047 µM in test [1], 15.9 µM in test [2], 49 µM in [3] and 0.336 µM in test [4].
